According to ChEMBL document CHEMBL1157468, “Design, synthesis, and testing of non-nephrotoxic desazadesferrithiocin polyether analogues” (J Med Chem, 2008):

How the values were obtained:
Rattus norvegicus [1] = test: Iron-clearing efficiency in non-iron-overloaded Sprague-Dawley rat at 150 umol/kg, po after 24 hrs relative to control; assay type: functional
In short: (§1)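 Male Sprague–Dawley rats (400–450 g), not iron-loaded and bile duct-cannulated, got one dose of 50, 150 or 300 µmol/kg po, or 300 µmol/kg sc. Vehicle was water or the monosodium salt. Bile was collected every 3 h for 24 h and urine at 24 h. Iron was measured by atomic absorption. Efficiency was treated minus control iron excretion, divided by theoretical output (2:1 ligand:iron), as a percent; mean ± SEM.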

Rattus norvegicus [2] = test: Iron-clearing efficiency in non-iron-overloaded Sprague-Dawley rat at 50 umol/kg, po after 24 hrs relative to control; assay type: functional; in short: as §1
Rattus norvegicus [3] = test: Iron-clearing efficiency in non-iron-overloaded Sprague-Dawley rat bile assessed as iron excretion at 300 umol/kg, po; assay type: functional; in short: as §1
Rattus norvegicus [4] = test: Iron-clearing efficiency in non-iron-overloaded Sprague-Dawley rat bile assessed as iron excretion at 150 umol/kg, po; assay type: functional; in short: as §1
Rattus norvegicus [5] = test: Iron-clearing efficiency in non-iron-overloaded Sprague-Dawley rat bile assessed as iron excretion at 50 umol/kg, po; assay type: functional; in short: as §1
Rattus norvegicus [6] = test: Iron-clearing efficiency in non-iron-overloaded Sprague-Dawley rat at 300 umol/kg, sc after 24 hrs relative to control; assay type: functional; in short: as §1
Sapajus apella [7] = test: Iron-clearing efficiency in iron-overloaded Cebus apella at 150 umol/kg, po after 2 days relative to control; assay type: functional
In short: (§2)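 Monkeys (Cebus apella, 3.5–4 kg) were iron-loaded to about 500 mg Fe/kg with iv iron dextran and rested at least 60 days. They then got one 150 µmol/kg dose, po or sc. Feces and urine were collected every 24 h from 4 days before to 5 days after dosing, and iron was measured by flame atomic absorption. Efficiency was the 2-day post-drug iron minus the 4-day pre-drug baseline, divided by theoretical output (2:1 ligand:iron); mean ± SEM.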

Sapajus apella [8] = test: Iron-clearing efficiency in iron-overloaded Cebus apella at 150 umol/kg, sc after 2 days relative to control; assay type: functional; in short: as §2
Rattus norvegicus [9] = test: Toxicity in iron-overloaded Sprague-Dawley rat assessed as survival at 75 umol/kg/day, po after 28 days by non-renal perfusion protocol; assay type: organism-based; settings: in vivo, 672 h
In short: (§3)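 Male Sprague–Dawley rats were iron-loaded with ip iron dextran, 105 mg/kg/dose × 4 over two weeks, then given two weeks to equilibrate (about 350 mg Fe/kg). They received oral gavage once daily for 28 days in the afternoon, unfasted, six per group, with age-matched controls. Euthanasia was 24 h after the last dose. Survival was recorded, and kidney and bone marrow were sent for histopathology.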

Rattus norvegicus [10] = test: Toxicity in iron-overloaded Sprague-Dawley rat assessed as survival at 150 umol/kg/day, po after 28 days by non-renal perfusion protocol; assay type: organism-based; settings: in vivo, 672 h; in short: as §3
Rattus norvegicus [11] = test: Toxicity in iron-overloaded Sprague-Dawley rat assessed as survival at 300 umol/kg/day, po after 28 days by non-renal perfusion protocol; assay type: organism-based; settings: in vivo, 672 h; in short: as §3
Rattus norvegicus [12] = test: Toxicity in non-iron-overloaded Sprague-Dawley rat assessed as survival at 75 umol/kg/day, po after 28 days by non-renal perfusion protocol; assay type: organism-based; settings: in vivo, 672 h
In short: (§4)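 Male Sprague–Dawley rats with normal iron stores, unfasted, received oral gavage once daily in the afternoon for 28 days, six per group, with age-matched untreated controls. Euthanasia was 24 h after the last dose. Survival was recorded over the dosing period, and kidney and bone marrow were examined histopathologically.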

Rattus norvegicus [13] = test: Toxicity in non-iron-overloaded Sprague-Dawley rat assessed as survival at 150 umol/kg/day, po after 28 days by non-renal perfusion protocol; assay type: organism-based; settings: in vivo, 672 h; in short: as §4
Rattus norvegicus [14] = test: Toxicity in non-iron-overloaded Sprague-Dawley rat assessed as survival at 300 umol/kg/day, po after 28 days by non-renal perfusion protocol; assay type: organism-based; settings: in vivo, 672 h; in short: as §4
Rattus norvegicus [15] = test: Nephrotoxicity in Sprague-Dawley rat assessed as heavy vacuolized renal tubules at […] for 7 days by renal perfusion studies; assay type: toxicity, organism-based; settings: in vivo, 168 h, in the assay text read “237 umol/kg” for “273 umol/kg”
In short: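 Male Sprague–Dawley rats (200–250 g), fasted overnight, got 237 µmol/kg/dose po twice daily (474 µmol/kg/day) for 7 days and were fed about 3 h post-drug. Untreated age-matched rats were controls. One day post-drug, under pentobarbital, kidneys were perfusion-fixed with glutaraldehyde in Tyrode's buffer and embedded in TAAB. 500 nm sections were stained with toluidine blue and examined by light microscopy at 400×.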

Liver [16] = test: Biodistribution in Sprague-Dawley rat liver assessed per gram tissue wet weight at 300 umol/kg, sc after 1 hr; assay type: ADME, organism-based; settings: in vivo
Liver [17] = test: Biodistribution in Sprague-Dawley rat liver assessed per gram tissue wet weight at 300 umol/kg, po after 1 hr; assay type: ADME, organism-based; settings: in vivo
In short: (§5)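 Male Sprague–Dawley rats (250–350 g) got one 300 µmol/kg dose, po or sc. Vehicle was water or the monosodium salt (free acid plus 1 equiv NaOH). Three rats per time point were euthanized by CO2 at 1, 2 or 4 h. Plasma came from citrated cardiac blood; liver, kidney, heart and pancreas were removed. Drug levels were measured by HPLC with UV detection at 310 nm against linear calibration curves (detection limit 0.25 µM).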

Liver [18] = test: Biodistribution in Sprague-Dawley rat liver assessed per gram tissue wet weight at 300 umol/kg, sc after 2 hrs; assay type: ADME, organism-based; settings: in vivo
Liver [19] = test: Biodistribution in Sprague-Dawley rat liver assessed per gram tissue wet weight at 300 umol/kg, po after 2 hrs; assay type: ADME, organism-based; settings: in vivo; in short: as §5
Liver [20] = test: Biodistribution in Sprague-Dawley rat liver assessed per gram tissue wet weight at 300 umol/kg, sc after 4 hrs; assay type: ADME, organism-based; settings: in vivo
Liver [21] = test: Biodistribution in Sprague-Dawley rat liver assessed per gram tissue wet weight at 300 umol/kg, po after 4 hrs; assay type: ADME, organism-based; settings: in vivo; in short: as §5
Kidney [22] = test: Biodistribution in Sprague-Dawley rat kidney assessed per gram tissue wet weight at 300 umol/kg, sc after 1 hr; assay type: ADME, organism-based; settings: in vivo
Kidney [23] = test: Biodistribution in Sprague-Dawley rat kidney assessed per gram tissue wet weight at 300 umol/kg, po after 1 hr; assay type: ADME, organism-based; settings: in vivo; in short: as §5
Kidney [24] = test: Biodistribution in Sprague-Dawley rat kidney assessed per gram tissue wet weight at 300 umol/kg, sc after 2 hrs; assay type: ADME, organism-based; settings: in vivo
Kidney [25] = test: Biodistribution in Sprague-Dawley rat kidney assessed per gram tissue wet weight at 300 umol/kg, po after 2 hrs; assay type: ADME, organism-based; settings: in vivo; in short: as §5
Kidney [26] = test: Biodistribution in Sprague-Dawley rat kidney assessed per gram tissue wet weight at 300 umol/kg, sc after 4 hrs; assay type: ADME, organism-based; settings: in vivo
Kidney [27] = test: Biodistribution in Sprague-Dawley rat kidney assessed per gram tissue wet weight at 300 umol/kg, po after 4 hrs; assay type: ADME, organism-based; settings: in vivo; in short: as §5
Heart [28] = test: Biodistribution in Sprague-Dawley rat heart assessed per gram tissue wet weight at 300 umol/kg, sc after 1 hr; assay type: ADME, organism-based; settings: in vivo
Heart [29] = test: Biodistribution in Sprague-Dawley rat heart assessed per gram tissue wet weight at 300 umol/kg, po after 1 hr; assay type: ADME, organism-based; settings: in vivo; in short: as §5
Heart [30] = test: Biodistribution in Sprague-Dawley rat heart assessed per gram tissue wet weight at 300 umol/kg, sc after 2 hrs; assay type: ADME, organism-based; settings: in vivo
Heart [31] = test: Biodistribution in Sprague-Dawley rat heart assessed per gram tissue wet weight at 300 umol/kg, po after 2 hrs; assay type: ADME, organism-based; settings: in vivo; in short: as §5
Heart [32] = test: Biodistribution in Sprague-Dawley rat heart assessed per gram tissue wet weight at 300 umol/kg, sc after 4 hrs; assay type: ADME, organism-based; settings: in vivo
Pancreas [33] = test: Biodistribution in Sprague-Dawley rat pancreas assessed per gram tissue wet weight at 300 umol/kg, sc after 1 hr; assay type: ADME, organism-based; settings: in vivo
Pancreas [34] = test: Biodistribution in Sprague-Dawley rat pancreas assessed per gram tissue wet weight at 300 umol/kg, po after 1 hr; assay type: ADME, organism-based; settings: in vivo; in short: as §5
Pancreas [35] = test: Biodistribution in Sprague-Dawley rat pancreas assessed per gram tissue wet weight at 300 umol/kg, sc after 2 hrs; assay type: ADME, organism-based; settings: in vivo
Pancreas [36] = test: Biodistribution in Sprague-Dawley rat pancreas assessed per gram tissue wet weight at 300 umol/kg, po after 2 hrs; assay type: ADME, organism-based; settings: in vivo; in short: as §5
Pancreas [37] = test: Biodistribution in Sprague-Dawley rat pancreas assessed per gram tissue wet weight at 300 umol/kg, sc after 4 hrs; assay type: ADME, organism-based; settings: in vivo
Pancreas [38] = test: Biodistribution in Sprague-Dawley rat pancreas assessed per gram tissue wet weight at 300 umol/kg, po after 4 hrs; assay type: ADME, organism-based; settings: in vivo; in short: as §5
Plasma [39] = test: Biodistribution in Sprague-Dawley rat plasma at 300 umol/kg, sc after 1 hr; assay type: ADME, organism-based; settings: in vivo
Plasma [40] = test: Biodistribution in Sprague-Dawley rat plasma at 300 umol/kg, po after 1 hr; assay type: ADME, organism-based; settings: in vivo; in short: as §5
Plasma [41] = test: Biodistribution in Sprague-Dawley rat plasma at 300 umol/kg, sc after 2 hrs; assay type: ADME, organism-based; settings: in vivo
Plasma [42] = test: Biodistribution in Sprague-Dawley rat plasma at 300 umol/kg, po after 2 hrs; assay type: ADME, organism-based; settings: in vivo; in short: as §5
Plasma [43] = test: Biodistribution in Sprague-Dawley rat plasma at 300 umol/kg, sc after 4 hrs; assay type: ADME, organism-based; settings: in vivo
Plasma [44] = test: Biodistribution in Sprague-Dawley rat plasma at 300 umol/kg, po after 4 hrs; assay type: ADME, organism-based; settings: in vivo; in short: as §5

## COCCOCCOCCOc1cccc(C2=N[C@@](C)(C(=O)O)CS2)c1O [DEFERITAZOLE]
Rattus norvegicus [1]
  Activity: 18.7%
Rattus norvegicus [2]
  Activity: 20.7%
Rattus norvegicus [3]
  Activity: >95%
Rattus norvegicus [4]
  Activity: >95%
Rattus norvegicus [5]
  Activity: >95%
Rattus norvegicus [6]
  Activity: 13.4%
Sapajus apella [7]
  Activity: 23%
Sapajus apella [8]
  Activity: 21.5%
Rattus norvegicus [9]
  Activity: Non-toxic
Rattus norvegicus [10]
  Activity: Non-toxic
Rattus norvegicus [11]
  Activity: Non-toxic
Rattus norvegicus [12]
  Activity: Non-toxic
Rattus norvegicus [13]
  Activity: Non-toxic
Rattus norvegicus [14]
  Activity: Non-toxic
Rattus norvegicus [15]
  Activity: Non-toxic
Liver [16]
  Drug uptake: 318 nmol/g
Liver [17]
  Drug uptake: 234 nmol/g
Liver [18]
  Drug uptake: 193 nmol/g
Liver [19]
  Drug uptake: 151 nmol/g
Liver [20]
  Drug uptake: 168 nmol/g
Liver [21]
  Drug uptake: 87 nmol/g
Kidney [22]
  Drug uptake: 259 nmol/g
Kidney [23]
  Drug uptake: 150 nmol/g
Kidney [24]
  Drug uptake: 145 nmol/g
Kidney [25]
  Drug uptake: 48 nmol/g
Kidney [26]
  Drug uptake: 90 nmol/g
Kidney [27]
  Drug uptake: 15 nmol/g
Heart [28]
  Drug uptake: 16 nmol/g
Heart [29]
  Drug uptake: 9 nmol/g
Heart [30]
  Drug uptake: 8 nmol/g
Heart [31]
  Drug uptake: 4 nmol/g
Heart [32]
  Drug uptake: 6 nmol/g
Pancreas [33]
  Drug uptake: 22 nmol/g
Pancreas [34]
  Drug uptake: 9 nmol/g
Pancreas [35]
  Drug uptake: 30 nmol/g
Pancreas [36]
  Drug uptake: 24 nmol/g
Pancreas [37]
  Drug uptake: 12 nmol/g
Pancreas [38]
  Drug uptake: 6 nmol/g
Plasma [39]
  Drug uptake: 46 nmol/g
Plasma [40]
  Drug uptake: 26 nmol/g
Plasma [41]
  Drug uptake: 24 nmol/g
Plasma [42]
  Drug uptake: 9 nmol/g
Plasma [43]
  Drug uptake: 13 nmol/g
Plasma [44]
  Drug uptake: 2 nmol/g
